ChEMBL document CHEMBL1275585, “Combined antibacterial and anti-inflammatory activity of a cationic disubstituted dexamethasone-spermine conjugate” (Antimicrob Agents Chemother, 2010)
Values after ≈ are worked out from the molar mass of the structure shown. Active and inactive are the calls of the source. No cut-off for these calls is given here.

Legend:
[1] = tested on: Staphylococcus aureus; test: Antibacterial activity against macrolide-lincosamide-streptogramin B-negative, beta-lactamase-positive, methicillin-susceptible Staphylococcus aureus ATCC 29213; type: functional
[2] = tested on: Staphylococcus aureus; test: Antibacterial activity against macrolide-lincosamide-streptogramin B-positive, beta-lactamase-positive, methicillin-resistant Staphylococcus aureus ATCC 43300; type: functional
Outline: (§1)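 MIC by broth dilution in Mueller-Hinton broth, inoculum 8 × 10^5 CFU/ml. Strains were typed for beta-lactamase with cefinase, for methicillin susceptibility by Etest, and for macrolide-lincosamide-streptogramin B by disc diffusion on MHA at 0.5 McFarland.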

[3] = tested on: Staphylococcus aureus; test: Antibacterial activity against macrolide-lincosamide-streptogramin B-negative, beta-lactamase-positive, methicillin-susceptible Staphylococcus aureus isolate 3; type: functional
[4] = tested on: Staphylococcus aureus; test: Antibacterial activity against macrolide-lincosamide-streptogramin B-negative, beta-lactamase-positive, methicillin-susceptible Staphylococcus aureus isolate 4; type: functional
[5] = tested on: Staphylococcus aureus; test: Antibacterial activity against macrolide-lincosamide-streptogramin B-negative, beta-lactamase-positive, methicillin-susceptible Staphylococcus aureus isolate 5; type: functional
[6] = tested on: Staphylococcus aureus; test: Antibacterial activity against macrolide-lincosamide-streptogramin B-positive, beta-lactamase-positive, methicillin-resistant Staphylococcus aureus isolate 6; type: functional; outline: as §1
[7] = Cytotoxicity against human neutrophil assessed as effect on cell viability up to 20 uM after 12 hrs by microscopy; type: cell-based
Outline: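 Freshly isolated human blood neutrophils incubated with D2S up to 20 µM for 12 h. Viability scored by manual trypan blue exclusion.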

[8] = tested on: Pseudomonas aeruginosa; test: Bactericidal activity against kanamycin-resistant Pseudomonas aeruginosa PAO1 up to 50 uM after 1 hr by time-kill assay
[9] = tested on: Staphylococcus aureus; test: Antibacterial activity against macrolide-lincosamide-streptogramin B-negative, beta-lactamase-positive, methicillin-susceptible Staphylococcus aureus ATCC 29213 in presence of clavulanic acid; type: functional
Outline: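 Amoxicillin/clavulanic acid MIC against S. aureus measured alone and together with sublethal D2S concentrations.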

Compound: NCC[C@H](O)C(=O)N[C@@H]1C[C@H](N)[C@@H](O[C@H]2O[C@H](CN)[C@@H](O)[C@H](O)[C@H]2O)[C@H](O)[C@H]1O[C@H]1O[C@H](CO)[C@@H](O)[C@H](N)[C@H]1O [AMIKACIN]
- MIC [1]: 1.6 µg/mL (≈ 2.73 µM)
- MIC [2]: 25 µg/mL (≈ 42.7 µM)
- MIC [3]: 1.6 µg/mL (≈ 2.73 µM)
- MIC [4]: 3.2 µg/mL (≈ 5.46 µM)
- MIC [5]: 1.6 µg/mL (≈ 2.73 µM)
- MIC [6]: 25 µg/mL (≈ 42.7 µM)

Compound: CN(C)[C@@H]1C(O)=C(C(N)=O)C(=O)[C@@]2(O)C(O)=C3C(=O)c4c(O)cccc4[C@@](C)(O)[C@H]3C[C@@H]12 [TETRACYCLINE]
- MIC [1]: 1.25 µg/mL (≈ 2.81 µM)
- MIC [2]: 0.625 µg/mL (≈ 1.41 µM)
- MIC [3]: 1.25 µg/mL (≈ 2.81 µM)
- MIC [4]: 1.25 µg/mL (≈ 2.81 µM)
- MIC [5]: 40 µg/mL (≈ 90 µM)
- MIC [6]: 20 µg/mL (≈ 45 µM)

Compound: CC[C@H]1OC(=O)[C@H](C)[C@@H](O[C@H]2C[C@@](C)(OC)[C@@H](O)[C@H](C)O2)[C@H](C)[C@@H](O[C@@H]2O[C@H](C)C[C@H](N(C)C)[C@H]2O)[C@](C)(O)C[C@@H](C)C(=O)[C@H](C)[C@@H](O)[C@]1(C)O [ERYTHROMYCIN]
- MIC [1]: 0.4 µg/mL (≈ 0.545 µM)
- MIC [2]: 400 µg/mL (≈ 545 µM)
- MIC [3]: 0.2 µg/mL (≈ 0.273 µM)
- MIC [4]: 0.4 µg/mL (≈ 0.545 µM)
- MIC [5]: 0.2 µg/mL (≈ 0.273 µM)
- MIC [6]: 400 µg/mL (≈ 545 µM)

Compound: C[C@@H]1C[C@H]2[C@@H]3CCC4=CC(=O)C=C[C@]4(C)[C@@]3(F)[C@@H](O)C[C@]2(C)[C@@]1(O)C(=O)CO [DEXAMETHASONE]
- Activity [7]: Non-toxic
- Activity [8]: inactive

Compound: CC1(C)S[C@@H]2[C@H](NC(=O)[C@H](N)c3ccc(O)cc3)C(=O)N2[C@H]1C(=O)O [AMOXICILLIN]
- MIC [2]: 12.5 µg/mL (≈ 34.2 µM)
- MIC [3]: 0.2 µg/mL (≈ 0.547 µM)
- MIC [4]: 1.6 µg/mL (≈ 4.38 µM)
- MIC [5]: 3.2 µg/mL (≈ 8.76 µM)
- MIC [6]: 12.5 µg/mL (≈ 34.2 µM)
- MIC [9]: 0.4 µg/mL
